# Assay results from ChEMBL document CHEMBL4725472, “Synthesis and Evaluation of Ginkgolic Acid Derivatives as SUMOylation Inhibitors” (ACS Med Chem Lett, 2020).
# pIC50: −log10 of the molar value. The source made the active and inactive calls. No cut-off for these calls is given here.
# How the values were obtained:
# MDA-MB-231 = experiment: Cytotoxicity against human MDA-MB-231 cells assessed as reduction in cell viability incubated for 48 hrs by crystal violet staining based spectrophotometric analysis; format: functional; conditions: MDA-MB-231, 48 h
# Method in brief: (§1)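 PC3 and MDA-MB-231 cells exposed to compounds for 48 h at 10 or 20 μM; viability compared with nontreated cells (significance P ≤ 0.05); IC50 values determined in both lines; at least three independent experiments, mean ± SEM.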
# [1] = biological target: Small ubiquitin-related modifier 1 (Homo sapiens) (UniProt P63165); experiment: Inhibition of SUMO1 (unknown origin) assessed as reduction in SUMOylated RanGAP1 level at 50 uM incubated for 60 mins by western blot analysis
# Method in brief: (§2)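 Cell-free RanGAP1 SUMOylation reaction; compounds dissolved in the reaction medium at 50 μM for the initial screen, then retested at 5 μM.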
# [2] = biological target: Small ubiquitin-related modifier 1 (Homo sapiens) (UniProt P63165); experiment: Inhibition of SUMO1 in human PC3 cells assessed as reduction in SUMOylation level at 10 to 20 uM measured after 24 hrs by western blot analysis; format: cell-based; conditions: PC-3, dose microM 10-20, time 24.0 hrs
# PC-3 [3] = experiment: Induction of autophagy-mediated apoptosis in human PC3 cells assessed as increase in cleave PARP level at 10 uM measured after 24 hrs by western blot analysis; format: functional, cell-based
# Method in brief: (§3)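 PC3 cells treated at 10 or 20 μM; cleaved PARP and LC3II levels assessed by immunoblot as apoptosis and autophagy markers.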
# PC-3 [4] = experiment: Induction of autophagy-mediated apoptosis in human PC3 cells assessed as increase in cleave PARP level at 20 uM measured after 24 hrs by western blot analysis; format: functional, cell-based; method in brief: as §3
# [5] = biological target: Small ubiquitin-related modifier 1 (Homo sapiens) (UniProt P63165); experiment: Inhibition of SUMO1 in human MDA-MB-231 cells assessed as reduction in SUMOylation level at 10 uM measured after 24 hrs by western blot analysis; format: cell-based
# PC-3 [6] = experiment: Induction of autophagy in human PC3 cells assessed as increased of LC3-II level at 10 uM incubated for 24 hrs by Western blot analysis; format: functional, cell-based; method in brief: as §3
# PC-3 [7] = experiment: Cytotoxicity against human PC3 cells assessed as reduction in cell viability incubated for 48 hrs by crystal violet staining based spectrophotometric analysis; format: functional; conditions: PC-3, 48 h; method in brief: as §1
# PC-3 [8] = experiment: Induction of autophagy in human PC3 cells assessed as increased of LC3-II level at 20 uM incubated for 24 hrs by Western blot analysis; format: functional, cell-based; method in brief: as §3
# [9] = biological target: Small ubiquitin-related modifier 2 (Homo sapiens) (UniProt P61956); experiment: Inhibition of SUMO2 in human PC3 cells assessed as reduction in SUMOylation level at 10 uM measured after 24 hrs by western blot analysis; format: cell-based; conditions: PC-3
# [10] = biological target: Small ubiquitin-related modifier 1 (Homo sapiens) (UniProt P63165); experiment: Inhibition of SUMO1 (unknown origin) assessed as reduction in SUMOylated RanGAP1 level at 5 uM incubated for 60 mins by western blot analysis; method in brief: as §2
# PC3 (Homo sapiens) = experiment: Cytotoxicity against human PC3 cells assessed as cell death at 10 to 20 uM incubated for 24 hrs by crystal violet staining based spectrophotometric analysis; conditions: dose microM 10-20, time 24.0 hrs
# Small ubiquitin-related modifier 2 (Homo sapiens), sequence (P61956 whole entry): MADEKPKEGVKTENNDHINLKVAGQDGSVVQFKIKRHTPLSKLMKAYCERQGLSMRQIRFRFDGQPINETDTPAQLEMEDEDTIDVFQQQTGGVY
# Small ubiquitin-related modifier 1 (Homo sapiens), sequence (P63165 whole entry): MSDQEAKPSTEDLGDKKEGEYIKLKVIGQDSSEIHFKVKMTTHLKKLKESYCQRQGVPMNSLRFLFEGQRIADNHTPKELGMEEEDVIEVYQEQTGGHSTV
smiles,measurement,setting,value
CCCCCCCCCCCCCc1cccc(C(=O)O)c1O,pIC50,MDA-MB-231,4.89
same,inhibition,[1],inactive
same,inhibition,[2],inactive
same,Activity,PC-3 [3],inactive
same,Activity,PC-3 [4],Active
same,inhibition,[5],inactive
same,Activity,PC-3 [6],inactive
same,pIC50,PC-3 [7],4.83
same,Activity,PC-3 [8],Active
CCCCCCCCCCCCCCCc1ccc(C(=O)O)c(O)c1,inhibition,[1],inactive
CCCCCCCCCCCCC/C=C/c1cccc(O)c1C(=O)O,inhibition,[1],Active
CCCCCCCCCCCCCCCc1ccc(O)c(C(=O)O)c1,inhibition,[1],inactive
CCCCCC/C=C/c1cccc(O)c1C(=O)O,inhibition,[1],inactive
CCCCCCCCCCCc1ccc(C(=O)O)c(O)c1,inhibition,[1],inactive
CCCCCCCCc1cccc(O)c1C(=O)O,inhibition,[1],inactive
CCCCCCCCCCC/C=C/c1ccc(C(=O)O)c(O)c1,inhibition,[1],inactive
CCCCCCCCC/C=C/c1cccc(O)c1C(=O)O,inhibition,[9],Active
same,inhibition,[1],Active
same,inhibition,[2],Active
same,Activity,PC-3 [3],Active
same,Activity,PC-3 [4],Active
same,inhibition,[5],Active
same,inhibition,[10],Active
same,Activity,PC-3 [6],Active
same,Activity,PC-3 [8],Active
same,Activity,PC3 (Homo sapiens),Active
CCCCCCCCCCCCC/C=C/c1ccc(O)c(C(=O)O)c1,inhibition,[1],inactive
CCCCCCCCCCCCCCCc1cccc(O)c1C(=O)O,inhibition,[1],Active
CCCCCCCCCCCCCc1cccc(O)c1C(=O)O,inhibition,[9],Active
same,inhibition,[1],Active
same,inhibition,[2],Active
same,Activity,PC-3 [3],Active
same,Activity,PC-3 [4],Active
same,inhibition,[5],Active
same,Activity,PC-3 [6],Active
same,Activity,PC-3 [8],Active
same,Activity,PC3 (Homo sapiens),Active
CCCCCCCCCCC/C=C/c1ccc(O)c(C(=O)O)c1,inhibition,[1],inactive
CCCCCCCCCCCc1cccc(C(=O)O)c1O,inhibition,[1],inactive
CCCCCCCCC/C=C/c1cccc(C(=O)O)c1O,inhibition,[1],inactive
CCCCCCCCCCCCC/C=C/c1ccc(C(=O)O)c(O)c1,inhibition,[1],inactive
CCCCCCCCCCCCCCCc1cccc(C(=O)O)c1O,inhibition,[1],inactive
CCCCCCCCCCCc1cccc(O)c1C(=O)O,inhibition,[9],Active
same,inhibition,[1],Active
same,inhibition,[2],Active
same,Activity,PC-3 [3],Active
same,Activity,PC-3 [4],Active
same,inhibition,[5],Active
same,Activity,PC-3 [6],Active
same,Activity,PC-3 [8],Active
same,Activity,PC3 (Homo sapiens),Active
CCCCCCCCCCCCCc1ccc(O)c(C(=O)O)c1,inhibition,[1],inactive
CCCCCCCCC/C=C/c1ccc(C(=O)O)c(O)c1,inhibition,[1],inactive
CCCCCCCCCCC/C=C/c1cccc(C(=O)O)c1O,inhibition,[1],inactive
CCCCCCCCCCCCCc1ccc(C(=O)O)c(O)c1,inhibition,[1],inactive
CCCCCCc1cccc(O)c1C(=O)O,inhibition,[1],inactive
CCCCCCCCCCC/C=C/c1cccc(O)c1C(=O)O,pIC50,MDA-MB-231,5.09
same,inhibition,[9],Active
same,inhibition,[1],Active
same,inhibition,[2],Active
same,Activity,PC-3 [3],Active
same,Activity,PC-3 [4],Active
same,inhibition,[5],Active
same,inhibition,[10],Active
same,Activity,PC-3 [6],Active
same,pIC50,PC-3 [7],4.97
same,Activity,PC-3 [8],Active
same,Activity,PC3 (Homo sapiens),Active
CCCC/C=C/c1cccc(O)c1C(=O)O,inhibition,[1],inactive
CCCCCCCCC/C=C/c1ccc(O)c(C(=O)O)c1,inhibition,[1],inactive
CCCCCCCCCCCc1ccc(O)c(C(=O)O)c1,inhibition,[1],inactive
CCCCCCCCCCCCC/C=C/c1cccc(C(=O)O)c1O,inhibition,[1],inactive
